Source: ChEMBL document CHEMBL1149137, “Synthesis, screening, and molecular modeling of new potent and selective antagonists at the alpha 1d adrenergic receptor” (J Med Chem, 2004)

Key:
[1] = molecular target: T1, Alpha-1D adrenergic receptor (Rattus norvegicus) (UniProt P23944); conditions: Aorta
T1 sequence (whole entry): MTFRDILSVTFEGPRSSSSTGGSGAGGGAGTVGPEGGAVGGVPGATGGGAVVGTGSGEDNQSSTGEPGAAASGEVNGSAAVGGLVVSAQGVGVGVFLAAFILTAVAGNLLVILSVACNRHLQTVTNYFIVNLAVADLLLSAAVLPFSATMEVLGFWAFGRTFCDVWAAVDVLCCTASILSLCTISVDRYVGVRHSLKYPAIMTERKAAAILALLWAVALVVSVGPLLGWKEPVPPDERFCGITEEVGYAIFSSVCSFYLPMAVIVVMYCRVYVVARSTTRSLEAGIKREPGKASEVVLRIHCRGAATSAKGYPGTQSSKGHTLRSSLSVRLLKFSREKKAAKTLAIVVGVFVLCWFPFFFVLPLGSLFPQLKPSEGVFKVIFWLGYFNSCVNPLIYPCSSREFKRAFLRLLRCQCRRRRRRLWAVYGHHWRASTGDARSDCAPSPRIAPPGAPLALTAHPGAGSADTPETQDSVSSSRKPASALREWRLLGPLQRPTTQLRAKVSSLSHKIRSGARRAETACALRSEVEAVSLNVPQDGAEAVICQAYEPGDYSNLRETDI

[2] = molecular target: T2, Alpha-1A adrenergic receptor (Rattus norvegicus) (UniProt P43140); conditions: Vas deferens
T2 sequence (whole entry): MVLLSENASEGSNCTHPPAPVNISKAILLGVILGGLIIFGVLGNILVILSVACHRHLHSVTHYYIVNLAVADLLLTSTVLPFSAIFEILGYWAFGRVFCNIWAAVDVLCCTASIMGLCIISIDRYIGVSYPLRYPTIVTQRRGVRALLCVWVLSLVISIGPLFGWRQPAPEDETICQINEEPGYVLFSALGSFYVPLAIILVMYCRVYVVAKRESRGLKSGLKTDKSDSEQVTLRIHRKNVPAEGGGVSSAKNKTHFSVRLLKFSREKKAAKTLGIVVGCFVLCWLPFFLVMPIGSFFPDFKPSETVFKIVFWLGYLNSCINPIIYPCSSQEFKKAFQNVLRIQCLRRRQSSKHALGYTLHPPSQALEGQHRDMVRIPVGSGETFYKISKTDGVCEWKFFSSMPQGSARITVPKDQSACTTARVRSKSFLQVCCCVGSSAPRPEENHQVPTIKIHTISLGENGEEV

[3] = molecular target: Alpha-1D adrenergic receptor (Homo sapiens) (UniProt P25100); experiment: Binding affinity to the adrenergic receptor alpha-1D of cloned human receptor
[4] = molecular target: T3, 5-hydroxytryptamine receptor 1A (Homo sapiens, UniProt P08908); experiment: Binding affinity to human 5-hydroxytryptamine 1A receptor was measured using [3H]-8-hydroxy-2-(di-n-propylamine) tetraline [3H]8-OH-DPAT) as radioligand
T3 sequence (P08908 whole entry): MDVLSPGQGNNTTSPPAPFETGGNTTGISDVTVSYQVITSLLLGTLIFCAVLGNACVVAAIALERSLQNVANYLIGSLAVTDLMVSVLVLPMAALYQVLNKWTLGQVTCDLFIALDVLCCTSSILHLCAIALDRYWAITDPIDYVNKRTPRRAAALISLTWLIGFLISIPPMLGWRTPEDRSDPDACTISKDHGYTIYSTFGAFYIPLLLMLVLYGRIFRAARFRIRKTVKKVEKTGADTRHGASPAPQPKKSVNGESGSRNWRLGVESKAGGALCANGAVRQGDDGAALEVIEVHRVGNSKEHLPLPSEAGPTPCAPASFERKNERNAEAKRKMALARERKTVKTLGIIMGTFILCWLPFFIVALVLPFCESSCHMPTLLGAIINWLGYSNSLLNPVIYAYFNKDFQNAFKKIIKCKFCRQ

[5] = molecular target: T1, Alpha-1D adrenergic receptor (Rattus norvegicus); experiment: Fraction involved in salt bridge interactions with Asp3:11 part of the alpha-1D adrenergic receptor
Summary of the method: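 Comparative models were built on a rhodopsin template and refined by energy minimization and MD. Docking used MCSS, and the value is the fraction of substituted phenylpiperazines forming a salt bridge with receptor Asp3:11.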

pKB [1] | pKB [2] | Ki [3] | Ki [4] | Activity [5] | SMILES
8.89 | 7 | 0.11 nM |  |  | O=C1CC2(CCCC2)CCN1CCN1CCN(c2cc(Cl)ccc2Cl)CC1
 |  |  | 0.8 nM | 0.3 | COc1ccccc1N1CCN(CCN2C(=O)CC3(CCCC3)CC2=O)CC1 [BMY-7378]
8.99 |  | 0.13 nM |  | 0.4 | O=C1CC2(CCCC2)CC(=O)N1CCN1CCN(c2cc(Cl)ccc2Cl)CC1
